In test [1] the target is T1, Glutamate NMDA receptor (Rattus norvegicus) (UniProt P35439+Q00959+Q00960+Q00961+Q62645+Q8VHN2+Q9R1M7). Briefly: Inhibition of [3H]- glycine binding to NMDA receptor of rat membrane. Also on record: concentration or dose not given beside the values. As to conditions: concentration not given here. The method in brief:
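Rat cortical synaptic membranes, [3H]glycine at 10 nM (KD 75 nM under these conditions). Compounds from 1 mM stock in 50% DMSO, diluted in buffer; four to six concentrations in triplicate, three or four displacement curves. IC50 converted to Ki by Cheng-Prusoff.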

For test [2], the target named is Glutamate receptor ionotropic, kainate (Rattus norvegicus) (UniProt P22756+Q01812+P42260+P42264+Q63273). Briefly: Inhibition of [3H]KA binding to kainate receptor in rat brain membranes. The format is cell membranes. Set-up: concentration or dose not given beside the values. The following applies: concentration not given here. The method in brief: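 Rat membranes resuspended at 0.5 mg protein/mL in 0.05 M Tris-citrate pH 7.4, preincubated 37 °C for 30 min, washed three times in ice-cold buffer. Incubated on ice for 60 min with 5 nM [3H]kainate and test compound. Nonspecific binding defined with 1 mM glutamate. Bound ligand recovered by GF/C filtration. Single-point inhibition measured at 100 µM.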

Test [3] deals with Glutamate receptor ionotropic, kainate. Briefly: Inhibition of [3H]KA binding to kainate receptor of rat brain membranes. It is filed as cell membranes, Membrane.
Test [4] addresses Glutamate receptor ionotropic, AMPA (Rattus norvegicus, UniProt P19490+P19491+P19492+P19493). Briefly: Binding affinity at ionotropic glutamate receptor AMPA in rat cortical membranes [3H]AMPA displacement. It is filed as cell membranes.
Test [5] concerns the target Glutamate receptor ionotropic, AMPA (Mus musculus, UniProt P23818+P23819+Q9Z2W8+Q9Z2W9). Briefly: Antagonism at ionotropic glutamate receptor AMPA in mouse cortical wedge preparation. The format is functional. The method in brief:
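Mouse cortical wedges perfused with Mg2+-free medium; AMPA (5 µM) applied for 2 min every 15 min until control peaks stabilised, then continuous superfusion with antagonist while agonist applications continued. IC50 from depolarization peaks with agonist plus antagonist compared with control peaks; four separate determinations.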

For test [6], the target named is Glutamate NMDA receptor. Briefly: Ability to displace [3H]glycine from NMDA receptor in rat cortical membranes. It is filed as cell membranes. The procedure, abridged:
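Rat cortical synaptic membranes; [3H]glycine at 10 nM (KD 75 nM under these conditions). Test compound from 1 mM stock in 50% DMSO, diluted in buffer; four to six concentrations in triplicate, three or four displacement curves. IC50 by curve fitting, converted to Ki by Cheng-Prusoff.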

Test [7] deals with Glutamate NMDA receptor. Briefly: Inhibition of [3H]-(+)-MK-801 binding to NMDA receptor ion-channel complex of rat cortical memembranes. The format is protein-complex assay. The procedure, abridged: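 Rat cortical membranes washed in 5 mM Tris-HCl pH 7.4 with 0.08% Triton X-100, 0.2-0.3 mg protein/tube. Incubated with 2.5 nM [3H]-(+)-MK-801, 10 µM glutamate and 0.1 µM glycine at room temperature for 120 min. IC50 or % inhibition at 100 µM; three or four determinations in triplicate.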

Test [8] in a line: Antagonism at NMDA receptor in mouse cortical wedge preparation expressed as concentration that inhibits by 50% depolarizations induced by 5 uM NMDA.
The target in test [9] is Glutamate receptor ionotropic, kainate. Briefly: Inhibition of specific binding of [3H]KA at kainate receptor in rat brain membranes. The format is cell membranes. The method in brief: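 Membranes preincubated at 37 °C for 30 min in 0.05 M Tris-citrate pH 7.4, then washed; 0.2-0.3 mg protein with 5 nM [3H]kainate on ice for 60 min. Nonspecific binding defined with 1 mM glutamate; bound ligand separated by glass-fibre filtration.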

In test [10] the target is Glutamate NMDA receptor. Briefly: Ability to displace [3H]glycine from NMDA receptor in rat corticaln membranes. The format is cell membranes.
The nature of test [11]: Antagonism at NMDA receptor in mouse cortical wedge preparation expressed as concentration that inhibits by 50% depolarizations induced by 5 uM AMPA. The format is functional. The following applies: in the assay text read “5 uM NMDA” for “5 uM AMPA”. The method in brief: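 Mouse cortical wedges, gray matter perfused with Mg2+-free medium. Agonists (5 µM AMPA or 5 µM NMDA) applied for 2 min every 15 min until control peaks stabilised, then continuous superfusion with antagonist while agonist applications continued. IC50 from depolarization peaks with agonist plus antagonist compared to control peaks; four separate determinations.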

The target of test [12] is T1, Glutamate NMDA receptor (Rattus norvegicus). Briefly: Percent inhibition of stimulated [3H](+)-MK-801 binding against N-methyl-D-aspartate glutamate receptor. It is filed as protein-complex assay. The following applies: concentration not given here. The procedure, abridged: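 Rat cortical membranes washed in 5 mM Tris-HCl pH 7.4 containing 0.08% Triton X-100, then put through further resuspension/centrifugation cycles. Incubation for 120 min at room temperature with 2.5 nM [3H]-(+)-MK-801, 10 µM glutamate and 0.1 µM glycine. Percent inhibition of specific binding at 100 µM; three or four determinations in triplicate.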

Test [13] is described as follows: Inhibition of specific binding of [3H]KA against iGluRs.

SMILES strings stand for the structures. pIC50, pKi: −log10 of the molar value.

In turn, `CCOC(=O)c1nc2c(O)nc3cc(Cl)c(-n4ccnc4)cc3n2n1` displayed an inhibition in test [1] of 39%.

Consider `CCOC(=O)c1nc2c(O)nc3ccc(-n4cnnc4)cc3n2n1`, for which the inhibition in [2] worked out at 20%; in [1], 0%.

`O=C(O)c1nc2c(O)nc3cc(Cl)c(-n4cccc4)cc3n2n1`: the negative logarithm of the IC50 (pIC50) in [3] is 4.44; in test [5], 5.52; in test [7], 4.93; in [8], 4.28. Further, the pKi in test [4] and in test [6] was 6.07 throughout.

Turning to `CCOC(=O)c1nc2c(O)nc3cc(-n4cnnc4)ccc3n2n1`, the inhibition was determined as 35% in test [2] and 8% in [1]. Besides, the pKi in test [4] was 5.00.

In the case of `CCOC(=O)c1nc2c(O)nc3cc(Cl)c(-n4cncn4)cc3n2n1`, the inhibition amounted to 29% in [2] and 28% in [1]. In test [4], this molecule showed a pKi of 4.76.

The molecule `CCOC(=O)c1nc2c(O)nc3cc(Cl)c(-n4cccn4)cc3n2n1` had an inhibition in test [2] of 20%. In test [9], the pKi was 5.15.

Consider `O=C(O)c1nc2c(O)nc3cc(-n4cnnc4)ccc3n2n1`, for which the figures for the inhibition in [2] and in [1] were 44% and 0%, respectively. This molecule showed a negative logarithm of the Ki (pKi) in [4] of 5.37.

In [10], `O=C(O)c1cc(O)c2c(Cl)cc(Cl)cc2n1` showed a pKi of 7.05. The same molecule displayed an IC50 in test [11] of 4.7 µM.

In the case of `CCOC(=O)c1nc2c(O)nc3ccc([N+](=O)[O-])cc3n2n1`, in test [1], the inhibition worked out at 35%.

`O=C(O)c1nc2c(O)nc3cc(Cl)c(-n4cncn4)cc3n2n1` had a pKi in test [4] of 5.43. In addition, the pIC50 in test [5] is 4.92; in test [13], 4.32; in [8], 3.46. Besides, the values for the inhibition in test [12] and in test [1] were 30% and 35%, respectively.

For `O=C(O)c1nc2c(O)nc3cc(Cl)c(-n4ccnc4)cc3n2n1`, the inhibition in test [12] and in [1] was 45% throughout.

`CCOC(=O)c1nc2c(O)nc3cc(Cl)c(-n4ccc(C=O)c4)cc3n2n1`: the pIC50 in test [3] was 4.06. Further, the pKi in [4] is 5.72; in [6] it was 4.72.

In the case of `CCOC(=O)c1nc2c(O)nc3cc(Cl)c(-n4cnnc4)cc3n2n1`, the inhibition in test [1] worked out at 15%.

Turning to `O=C(O)c1nc2c(O)nc3ccc(-n4cnnc4)cc3n2n1`, the pIC50 in test [3] was 4.05. Also, the pKi in [4] was 4.76. Further, the inhibition in test [12] came to 20%; in [1] it was 0%.

For `O=C(O)c1nc2c(O)nc3cc(Cl)c(-n4cnnc4)cc3n2n1` [TQX-173], the pIC50 is 5.64 in [5], 4.34 in [11] and 4.17 in test [7]. This molecule also gave a pKi in test [10] of 4.47.

`CCOC(=O)c1nc2c(=O)[nH]c3cc(Cl)c(N)cc3n2n1` showed a pIC50 in [3] of 4.08. Also, the results for the pKi in test [4] and in test [10] were 4.69 and 5.32, respectively.

With `O=C(O)c1nc2c(O)nc3ccc([N+](=O)[O-])cc3n2n1`, in test [2], the inhibition was 16%. Besides, in test [10], the pKi was 4.10.

In the case of `O=Cc1ccn(-c2cc3c(cc2Cl)nc(O)c2nc(C(=O)O)nn23)c1`, the negative-log IC50 (pIC50) in test [3] is 5.05; in [5], 5.92; in test [11], 4.64; in test [7], 4.37. The negative logarithm of the Ki (pKi) in test [4] is 6.28; in test [6], 4.55.

Consider `CCOC(=O)c1nc2c(O)nc3cc(Cl)c(-n4cccc4)cc3n2n1`, for which the inhibition in test [2] came to 7%. Also, the pKi in test [4] is 4.74; in test [9], 4.64.

On to `Nc1ccc2nc(O)c3nc(C(=O)O)nn3c2c1`, for which, in [3], the pIC50 is 4.09. In test [4], this molecule gave a pKi of 4.36. This molecule also had an inhibition in test [1] of 35%.

Turning to `Nc1cc2c(cc1Cl)nc(O)c1nc(C(=O)O)nn12`, the figures for the pIC50 in test [3] and in test [7] were 4.65 and 5.25, respectively. Besides, the pKi was 5.31 in [4] and 5.44 in test [10].

Consider `NS(=O)(=O)c1cccc2c1c([N+](=O)[O-])cc1nc(O)c(O)nc12` [NBQX], for which the inhibition in test [1] turned out to be 3%. The same molecule gave a pIC50 in test [7] of 6.70.

Consider `O=C(O)c1nc2c(O)nc3cc(Cl)c([N+](=O)[O-])cc3n2n1`, for which the pKi in test [9] is 5.66. In test [7], this molecule gave a pIC50 of 4.75.

For the molecule `O=C(O)c1nc2c(=O)[nH]c3cc(Cl)c(-n4cccn4)cc3n2n1`, the pIC50 is 4.70 in [3], 5.52 in test [5], 4.77 in test [7] and 3.82 in test [8]. Further, the negative logarithm of the Ki (pKi) in test [4] is 5.37; in test [10], 5.28.

Turning to `CCOC(=O)c1nc2c(O)nc3ccc(N)cc3n2n1`, the inhibition in test [1] was 16%.

For `CCOC(=O)c1nc2c(O)nc3cc(Cl)c([N+](=O)[O-])cc3n2n1`, the inhibition in test [2] worked out at 35%; in test [1], 10.2%. This molecule showed a negative-log Ki (pKi) in test [4] of 4.33.

As usually defined, the inhibition is the relative decrease from the control value, in per cent. What is called pIC50 is the IC50 on a negative log10 scale, so that one unit is a factor of ten. One may read the pKi as the Ki on a negative log10 scale, so that one unit is a factor of ten. As usually defined, the IC50 is the concentration needed to halve the response being measured.

The values are drawn from ChEMBL document CHEMBL1134598, “Synthesis, ionotropic glutamate receptor binding affinity, and structure-activity relationships of a new set of 4,5-dihydro-8-heteroaryl-4-oxo-1,2,4-triazolo[1,5-a]quinoxaline-2-carboxylates analogues of TQX-173” (J Med Chem, 2001).
